Test results reported in ChEMBL document CHEMBL3627667, “Novel halogenated 3-deazapurine, 7-deazapurine and alkylated 9-deazapurine derivatives of L-ascorbic or imino-L-ascorbic acid: Synthesis, antitumour and antiviral activity evaluations” (Eur J Med Chem, 2015).

Assays:
[1] = Antiproliferative activity against human MIAPaCa2 cells incubated for 72 hrs by MTT assay; format: functional, cell-based, MIA PaCa-2
Outline: (§1)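 Cells seeded at 5000 per well on day 0. Test agents added in five 10-fold dilutions (0.01–100 μM) for a further 72 h, with DMSO ≤0.1% as solvent control. Growth was read by MTT and absorbance converted to percentage growth against untreated cells on the same plate. IC50 came from linear regression on dose–response curves. Quadruplicate points, three independent experiments.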

Sindbis virus = experiment: Antiviral activity against Sindbis virus expressed in African green monkey Vero cells assessed as reduction in cytopathogenicity; format: functional, organism-based
Outline: (§2)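 Confluent Vero monolayers were inoculated with 100 CCID50 of virus in the presence of 5-fold serial compound dilutions. Cytopathicity was scored once it was complete in untreated infected controls. EC50 is the concentration giving 50% reduction of virus-induced cytopathogenicity.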

Coxsackievirus B4 = experiment: Antiviral activity against Coxsackievirus B4 expressed in African green monkey Vero cells assessed as reduction in cytopathogenicity; format: functional, organism-based; conditions: Enterovirus B; outline: as §2
[2] = Cytotoxicity against African green monkey Vero cells assessed as alteration in cell morphology by microscopy; format: cell-based; conditions: chlorocebus sabaeus
Outline: (§3)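 MCC is the compound concentration causing a microscopically visible alteration of cell morphology in the cultures used for the antiviral assays.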

Human alphaherpesvirus 3 [3] = experiment: Antiviral activity against thymidine kinase deficient Varicella zoster virus 07-1 expressed in HEL cells assessed as reduction in plaque formation incubated for 5 days; format: functional, organism-based; conditions: Human alphaherpesvirus 3, 07-1, HEL, 120 h
Outline: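 Confluent HEL cells in 96-well plates inoculated with TK-deficient VZV strain 07-1 at 20 PFU per well; residual virus removed after 2 h, then varying compound concentrations added in duplicate. EC50 = concentration reducing viral plaque formation by 50% versus untreated controls after 5 days.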

Punta Toro virus = experiment: Antiviral activity against Punta Toro virus expressed in African green monkey Vero cells assessed as reduction in cytopathogenicity; format: functional, organism-based; outline: as §2
[4] = Antiproliferative activity against human CEM/0 cells incubated for 72 hrs by MTT assay; format: functional, cell-based, CCRF-CEM; outline: as §1
HepG2 = experiment: Antiproliferative activity against human HepG2 cells incubated for 72 hrs by MTT assay; format: functional, cell-based; outline: as §1
[5] = system: Mammalian orthoreovirus 1; experiment: Antiviral activity against Reovirus 1 expressed in African green monkey Vero cells assessed as reduction in cytopathogenicity; format: functional, cell-based; conditions: Mammalian orthoreovirus 1, Vero; outline: as §2
[6] = Antiproliferative activity against mouse L1210/0 cells incubated for 72 hrs by MTT assay; format: functional, cell-based; outline: as §1
SW-620 = experiment: Antiproliferative activity against human SW620 cells incubated for 72 hrs by MTT assay; format: functional, cell-based; outline: as §1
Human alphaherpesvirus 3 [7] = experiment: Antiviral activity against Varicella zoster virus Oka expressed in HEL cells assessed as reduction in plaque formation incubated for 5 days; format: functional, organism-based; conditions: Human alphaherpesvirus 3, Oka, 120 h
Outline: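 Confluent HEL cells were inoculated at 20 PFU per well of VZV. Residual virus was removed after 2 h, then compound dilutions were added in duplicate. EC50 is the concentration reducing plaque formation by 50% versus untreated controls after 5 days.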

HeLa [8] = experiment: Antiproliferative activity against human HeLa cells incubated for 72 hrs by MTT assay; format: functional, cell-based; outline: as §1
Human respirovirus 3 = experiment: Antiviral activity against Parainfluenza virus 3 expressed in African green monkey Vero cells assessed as reduction in cytopathogenicity; format: functional, organism-based; conditions: Human respirovirus 3, Vero; outline: as §2
Human betaherpesvirus 5 [9] = experiment: Antiviral activity against Human cytomegalovirus AD169 expressed in HEL cells assessed as reduction in plaque formation incubated for 7 days by Giemsa stain based microscopy; format: functional, organism-based; conditions: Human betaherpesvirus 5, AD169, HEL, 168 h
Outline: (§4)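 Confluent HEL fibroblasts were infected at 100 PFU per well. After 2 h, residual virus was removed and compound-containing medium added, in duplicate. After 7 days at 37 °C, cells were ethanol-fixed, Giemsa-stained and examined microscopically. EC50 was read from graphic plots of % cytopathogenicity versus concentration.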

HeLa [10] = experiment: Cytotoxicity against human HeLa cells assessed as cell growth reduction incubated for 3 days; format: cell-based; conditions: 72 h
Human betaherpesvirus 5 [11] = experiment: Antiviral activity against Human cytomegalovirus Davis expressed in HEL cells assessed as reduction in plaque formation incubated for 7 days by Giemsa stain based microscopy; format: functional, organism-based; conditions: Human betaherpesvirus 5, Davis, 168 h; outline: as §4
[12] = Cytotoxicity against human HEL cells assessed as alteration in cell morphology incubated for 3 days by microscopy; format: cell-based; outline: as §3
HEL = experiment: Cytotoxicity against human HEL cells assessed as cell growth reduction incubated for 3 days; format: cell-based; conditions: 72 h
Outline: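 HEL cells were seeded at 5 × 10^3 per well and allowed to proliferate for 24 h before compound-containing medium was added. After 3 days at 37 °C, cells were counted with a Coulter counter. CC50 (50% reduction of proliferation versus untreated controls) was estimated from graphic plots.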

[13] = Cytotoxicity against CRFK cells assessed as cell growth reduction incubated for 3 days; format: cell-based, Felis catus; conditions: cat, 72 h
CFPAC-1 = experiment: Antiproliferative activity against human CFPAC-1 cells incubated for 72 hrs by MTT assay; format: functional, cell-based; conditions: CFPAC-1, 72 h; outline: as §1

| Structure (SMILES) | IC50 ([1]; Homo sapiens, MIA PaCa-2, 72 h) | IC50 ([4]; Homo sapiens, CCRF-CEM, 72 h) | IC50 (HepG2; Homo sapiens, HepG2, 72 h) | IC50 ([6]; Mus musculus, L1210/0, 72 h) | IC50 (SW-620; Homo sapiens, SW-620, 72 h) | IC50 (HeLa [8]; Homo sapiens, HeLa, 72 h) | other results |
| --- | --- | --- | --- | --- | --- | --- | --- |
| O=C1O/C(=C\Cn2cnc3ccn(C/C=C4\OC(=O)C(OCc5ccccc5)=C4OCc4ccccc4)c3c2=O)C(OCc2ccccc2)=C1OCc1ccccc1 | 26.2 µM | 19 µM | > 100 µM | 4.5 µM | 47.2 µM | 5.6 µM | EC50 (Sindbis virus): > 20 µM; EC50 (Coxsackievirus B4): > 20 µM; MCC [2]: ≥ 20 µM; EC50 (Human alphaherpesvirus 3 [3]): 7.6 µM; EC50 (Punta Toro virus): 6.7 µM; EC50 [5]: > 20 µM; EC50 (Human alphaherpesvirus 3 [7]): 13.8 µM; EC50 (Human respirovirus 3): > 20 µM |
| COc1nc(OC)c2c(ccn2CCC2(O)NC(=O)C(OCc3ccccc3)=C2OCc2ccccc2)n1 (stereo not given) |  | 87 µM | > 100 µM |  |  |  |  |
| O=C1O/C(=C\Cn2cnc3c(F)nc(F)c(Cl)c32)C(OCc2ccccc2)=C1OCc1ccccc1 | 78 µM |  | > 100 µM |  | 55 µM | > 100 µM | EC50 (Human betaherpesvirus 5 [9]): 44.7 µM; EC50 (Sindbis virus): > 20 µM; EC50 (Coxsackievirus B4): 14.5 µM; MCC [2]: ≥ 20 µM; EC50 (Punta Toro virus): 12 µM; Activity (HeLa [10]): Non-toxic; EC50 (Human betaherpesvirus 5 [11]): 44.7 µM; EC50 [5]: > 20 µM; MCC at 72 h [12]: > 100 µM; EC50 (Human respirovirus 3): > 20 µM; CC50 (HEL): ≥ 100 µM |
| O=C1NC(O)(CCn2cnc3ccnc(Cl)c32)C(OCc2ccccc2)=C1OCc1ccccc1 (stereo not given) | 60 µM |  | > 100 µM |  | > 100 µM | 21 µM |  |
| O=C1NC(O)(CCn2cnc3cncc(Br)c32)C(OCc2ccccc2)=C1OCc1ccccc1 (stereo not given) | 48.7 µM | 25 µM | 66.5 µM | 50 µM | > 100 µM | 77 µM |  |
| Nc1nc(F)c(Cl)c2c1ncn2CCC1(O)NC(=O)C(OCc2ccccc2)=C1OCc1ccccc1 (stereo not given) | > 100 µM |  | > 100 µM |  | 59 µM | 39 µM |  |
| O=C1NC(O)(/C=C\n2cc(I)c3c(Cl)ncnc32)C(OCc2ccccc2)=C1OCc1ccccc1 (stereo not given) | 22.6 µM | > 250 µM | 32.4 µM | > 250 µM | 46.9 µM | > 250 µM |  |
| O=C1O/C(=C\Cn2cnc3cc[nH]c3c2=O)C(OCc2ccccc2)=C1OCc1ccccc1 | > 100 µM | 16 µM | > 100 µM | 28 µM | > 100 µM | 27 µM |  |
| O=C1NC(O)(CCn2cnc3cc[nH]c3c2=O)C(OCc2ccccc2)=C1OCc1ccccc1 (stereo not given) | 36.6 µM | 87 µM | > 100 µM | 107 µM | 90.7 µM | 92 µM |  |
| O=C1O/C(=C\Cn2cnc3cncc(Br)c32)C(OCc2ccccc2)=C1OCc1ccccc1 (mixture of isomers) | 22.6 µM | 5.7 µM | 46.9 µM | 6.8 µM | 32.9 µM | 15 µM |  |
| COc1nc(OC)c2c(ccn2C/C=C2\OC(=O)C(OCc3ccccc3)=C2OCc2ccccc2)n1 (mixture of isomers) | 33.9 µM | 4.1 µM | > 100 µM | 4.7 µM | 47.1 µM | 12 µM | EC50 (Human betaherpesvirus 5 [9]): 4.99 µM; EC50 (Human betaherpesvirus 5 [11]): 1.99 µM; MCC at 72 h [12]: ≥ 20 µM; CC50 (HEL): 36.6 µM |
| O=C1O/C(=C\Cn2cnc3c(Cl)c(F)nc(F)c32)C(OCc2ccccc2)=C1OCc1ccccc1 (mixture of isomers) | > 100 µM |  | > 100 µM |  | 50 µM | > 100 µM | EC50 (Human betaherpesvirus 5 [9]): 8.94 µM; EC50 (Sindbis virus): > 20 µM; EC50 (Coxsackievirus B4): > 20 µM; MCC [2]: 20 µM; EC50 (Punta Toro virus): 12 µM; Activity (HeLa [10]): Non-toxic; EC50 (Human betaherpesvirus 5 [11]): 8.94 µM; EC50 [5]: > 20 µM; MCC at 72 h [12]: ≥ 100 µM; Activity [13]: Non-toxic; EC50 (Human respirovirus 3): > 20 µM; CC50 (HEL): > 100 µM |
| O=C1O/C(=C\Cn2cnc3ccnc(Cl)c32)C(OCc2ccccc2)=C1OCc1ccccc1 (mixture of isomers) | > 100 µM |  | > 100 µM |  | > 100 µM | > 100 µM |  |
| O=C1O/C(=C\Cn2cnc3c(Cl)c(F)nc(F)c32)C(O)=C1O (mixture of isomers) | > 100 µM |  | > 100 µM |  | > 100 µM | > 100 µM |  |
| O=C1O/C(=C\Cn2cnc3ncc(Br)c-3c2)C(OCc2ccccc2)=C1OCc1ccccc1 (mixture of isomers) | > 100 µM | 12 µM | > 100 µM | 15 µM | > 100 µM | 17 µM | IC50 (CFPAC-1): > 100 µM |
| O=C1O/C(=C\Cn2cc(I)c3c(Cl)ncnc32)C(OCc2ccccc2)=C1OCc1ccccc1 (mixture of isomers) | 33.3 µM | > 250 µM | > 100 µM | 128 µM | > 100 µM | 65 µM |  |
| O=C1NC(O)(CCn2cnc3ccn(CCC4(O)NC(=O)C(OCc5ccccc5)=C4OCc4ccccc4)c3c2=O)C(OCc2ccccc2)=C1OCc1ccccc1 (stereo in doubt; 18) | 5.7 µM |  | > 100 µM | 4.4 µM |  | 17 µM | IC50 ([4]; ccrf-cem): 15 µM; IC50 (SW-620; sw-620): 69.9 µM |
| O=C1NC(O)(CCn2cnc3ccn(CCC4(O)NC(=O)C(OCc5ccccc5)=C4OCc4ccccc4)c3c2=O)C(OCc2ccccc2)=C1OCc1ccccc1 (stereo in doubt; 19) |  |  |  |  |  |  | IC50 ([1]; mia paca-2): 4.4 µM; IC50 ([4]; ccrf-cem): 4.9 µM; IC50 (HepG2; hepg2): 52 µM; IC50 ([6]; l1210/0): 7.6 µM; IC50 (SW-620; sw-620): 30.5 µM; IC50 (HeLa [8]; hela): 18 µM |
| Nc1ncnc2c1ncn2C[C@H](O)CO [(S)-DHPA] |  |  |  |  |  |  | EC50 (Sindbis virus): > 250 µM; EC50 (Coxsackievirus B4): > 250 µM; MCC [2]: > 250 µM; EC50 (Punta Toro virus): > 250 µM; EC50 [5]: > 250 µM; EC50 (Human respirovirus 3): > 250 µM |
| Nc1ccn(C[C@@H](CO)OCP(=O)(O)O)c(=O)n1 [CIDOFOVIR] |  |  |  |  |  |  | EC50 (Human betaherpesvirus 5 [9]): 0.61 µM; EC50 (Human betaherpesvirus 5 [11]): 0.51 µM; MCC at 72 h [12]: > 300 µM; CC50 (HEL): 153 µM |
| O=c1[nH]cc(F)c(=O)[nH]1 [FLUOROURACIL] |  |  | 55.2 µM |  | 0.79 µM | 66.5 µM |  |
| Nc1nc(O)c2ncn(COC(CO)CO)c2n1 [GANCICLOVIR] |  |  |  |  |  |  | EC50 (Human betaherpesvirus 5 [9]): 6.12 µM; EC50 (Human betaherpesvirus 5 [11]): 4.72 µM; MCC at 72 h [12]: > 350 µM; CC50 (HEL): 328 µM |
| NC(=O)c1ncn([C@@H]2O[C@H](CO)[C@@H](O)[C@H]2O)n1 [RIBAVIRIN] |  |  |  |  |  |  | EC50 (Sindbis virus): > 250 µM; EC50 (Coxsackievirus B4): > 250 µM; MCC [2]: > 250 µM; EC50 [5]: > 250 µM; EC50 (Human respirovirus 3): 73.5 µM |
